Converted amounts (≈) assume the structure as drawn. The source made the active and inactive calls. The calls are words filed in the database; no cut-off is given here. Bounds are passed on as bounds.

The source of these data is ChEMBL document CHEMBL1154106, “Inhibitory effects of 5-benzylidene barbiturate derivatives on mushroom tyrosinase and their antibacterial activities” (Eur J Med Chem, 2009).

One assay concerns Bacillus cereus. Nature of the assay: Antibacterial activity against Bacillus cereus at 1 mg/ml after 24 hrs by agar dilution method. The assay is classed as functional, organism-based.
For a further assay, the target named is T1, Tyrosinase (Agaricus bisporus, UniProt O42713).
T1 sequence (O42713 whole entry): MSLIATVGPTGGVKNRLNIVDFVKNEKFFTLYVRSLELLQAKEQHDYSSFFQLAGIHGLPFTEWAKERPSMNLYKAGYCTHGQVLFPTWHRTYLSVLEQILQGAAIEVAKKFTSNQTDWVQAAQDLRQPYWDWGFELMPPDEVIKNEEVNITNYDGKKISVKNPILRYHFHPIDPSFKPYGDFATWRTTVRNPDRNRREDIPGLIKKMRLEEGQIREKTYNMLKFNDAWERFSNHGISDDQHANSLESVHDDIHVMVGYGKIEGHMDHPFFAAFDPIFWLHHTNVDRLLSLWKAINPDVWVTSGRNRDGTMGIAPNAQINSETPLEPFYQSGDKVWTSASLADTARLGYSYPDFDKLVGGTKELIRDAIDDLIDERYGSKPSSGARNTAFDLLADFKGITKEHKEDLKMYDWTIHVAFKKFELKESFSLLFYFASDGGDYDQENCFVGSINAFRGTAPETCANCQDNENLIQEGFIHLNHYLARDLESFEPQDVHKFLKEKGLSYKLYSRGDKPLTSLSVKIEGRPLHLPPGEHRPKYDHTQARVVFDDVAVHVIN
The experiment in a line: Inhibition of mushroom tyrosinase. The procedure, abridged: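 Mushroom tyrosinase diphenolase assay: 1 mL reaction with 0.5 mM L-DOPA in 50 mM sodium phosphate buffer, pH 6.8, enzyme final 0.5 mg/mL, 25 °C. Compounds dissolved in DMSO (2.0% final); DMSO-only controls run. Dopachrome formation followed at 475 nm for 1 min. IC50 interpolated from dose–response curves; means of three experiments.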

For another assay, the system named is Pseudomonas aeruginosa. The experiment in a line: Antibacterial activity against Pseudomonas aeruginosa at 1 mg/ml after 24 hrs by agar dilution method. It counts as functional, organism-based. The procedure, abridged: (§1)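 Agar well diffusion: overnight (16–18 h, 37 °C) cultures set to 0.5 McFarland and mixed into Mueller–Hinton agar. Compound stock 1 mg/mL in DMSO loaded into 6 mm wells, with DMSO as control and levofloxacin as reference. Plates incubated 37 °C for 24 h. Read-out is the diameter of the growth-inhibition zone around each well.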
In general terms: In agar dilution the substance is mixed into plates at graded concentrations.

The next assay concerns Escherichia coli. Nature of the assay: Antibacterial activity against Escherichia coli at 1 mg/ml after 24 hrs by agar dilution method. It counts as functional, organism-based.
Assay [1] has as its system Staphylococcus epidermidis. The experiment in a line: Antibacterial activity against Staphylococcus epidermidis at 1 mg/ml after 24 hrs by agar dilution method. The assay is classed as functional, organism-based. The procedure, abridged: as §1
The next assay relates to Staphylococcus. Nature of the assay: Antibacterial activity against Staphylococcus albus at 1 mg/ml after 24 hrs by agar dilution method. The assay is classed as functional, organism-based.
Assay [2] addresses T2, Tyrosinase (Agaricus bisporus) (UniProt O42713).
T2 sequence (whole entry): T1 sequence (O42713 whole entry)
The experiment in a line: Inhibition of mushroom tyrosinase at 200 uM. The procedure, abridged:
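Single-concentration check in the mushroom tyrosinase diphenolase assay. Conditions: 0.5 mM L-DOPA, 50 mM phosphate buffer pH 6.8, enzyme 0.5 mg/mL, 25 °C, 2.0% DMSO final with DMSO controls. Activity read as dopachrome absorbance at 475 nm over 1 min.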

The subject of the next assay is Staphylococcus aureus. The experiment in a line: Antibacterial activity against Staphylococcus aureus after 24 hrs by agar dilution method. It counts as functional. The procedure, abridged: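 MIC by agar dilution on Mueller–Hinton agar containing twofold serial dilutions from a 1 mg/mL DMSO stock. Final levels 50, 25, 12.5, 6.25, 3.1, 1.5, 0.8, 0.4 and 0.2. Inoculum was 16–18 h cultures at 0.5 McFarland; plates incubated 37 °C for 24 h. MIC is the lowest concentration preventing visible growth; levofloxacin was the reference.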

Broadly, the IC50 is the concentration needed to halve the response being measured. A lower IC50 goes with greater potency. By inhibition is commonly meant how much of the control response was suppressed. For orientation: MIC means the lowest concentration found to suppress growth. The low end stands for a more susceptible organism, the high end for a less susceptible organism. With `CCCCOCCOc1ccc(CC2C(=O)NC(=O)NC2=O)cc1`, the result (in the assay with Bacillus cereus; with Pseudomonas aeruginosa; in the assay with Escherichia coli; in assay [1]; in the assay on Staphylococcus) was inactive. The half-inhibitory concentration (IC50) at Tyrosinase was above 200 µM. The inhibition entry in assay [2] is “inactive”. Besides, the minimal inhibitory concentration (MIC) with Staphylococcus aureus is above 12.5 µg/mL.

Turning to `CCCCOCCOc1ccc(C=C2C(=O)NC(=S)NC2=O)cc1`, the outcome (with Bacillus cereus; in the assay with Pseudomonas aeruginosa; in the assay on Escherichia coli; in assay [1]; with Staphylococcus) was inactive. At Tyrosinase, this compound had an IC50 of 107 µM. Further, in assay [2], the inhibition was determined as 85.9%. For the same compound, 3.1 µg/mL (≈ 8.9 µM) was the least that counted as inhibitory in the assay with Staphylococcus aureus (MIC).

Turning to `COCCOCCOc1ccc(C=C2C(=O)NC(=S)NC2=O)cc1`, the result (in the assay on Bacillus cereus; in the assay with Pseudomonas aeruginosa; in the assay with Escherichia coli; in assay [1]; in the assay with Staphylococcus) was inactive. For the same compound, the IC50 at Tyrosinase came out at 34.2 µM. The same compound came in with an inhibition in assay [2] of 100%. Further, the MIC against Staphylococcus aureus was above 12.5 µg/mL.

As for `COCCOc1ccc(CC2C(=O)NC(=S)NC2=O)cc1`, the outcome (in the assay with Bacillus cereus; with Pseudomonas aeruginosa; in the assay with Escherichia coli; in assay [1]; in the assay with Staphylococcus) was inactive. On Tyrosinase, 113 µM corresponded to half-maximal inhibition (IC50). Further, the inhibition in assay [2] was determined as 100%. Besides, the MIC in the assay on Staphylococcus aureus is above 12.5 µg/mL.

Take `O=C1NC(=O)C(=Cc2ccc(O)cc2)C(=O)N1`: the outcome (in the assay with Bacillus cereus; in the assay on Pseudomonas aeruginosa; with Escherichia coli; in assay [1]; with Staphylococcus) was inactive. At Tyrosinase, this compound had a 50% inhibitory concentration (IC50) of 14 µM. The inhibition in assay [2] is 100%. Besides, in the assay on Staphylococcus aureus, the minimal inhibitory concentration (MIC) is above 25 µg/mL.

On to `COCCCCOc1ccc(CC2C(=O)NC(=S)NC2=O)cc1`, for which the result (in the assay with Bacillus cereus; in the assay with Pseudomonas aeruginosa; in the assay with Escherichia coli; in assay [1]; in the assay with Staphylococcus) was inactive. Moreover, the 50% inhibitory concentration (IC50) against Tyrosinase was above 200 µM. This compound yielded an inhibition in assay [2] of 9.85%. This compound yielded an MIC in the assay on Staphylococcus aureus above 12.5 µg/mL.
